The results in this text go back to ChEMBL document CHEMBL1157790, “3'-bromo analogues of pyrimidine nucleosides as a new class of potent inhibitors of Mycobacterium tuberculosis” (J Med Chem, 2010).

What all share (format): functional
The test system of assay [1] is Mycobacterium tuberculosis. Briefly: Antimycobacterial activity against rifampin-resistant Mycobacterium tuberculosis H37Rv at 10 ug/ml by radiometric BACTEC assay. The method in brief:
(§1)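 Isoniazid- or rifampicin-resistant H37Rv, growing inoculum 2.5-5.0 × 10⁵ CFU/vial, in radiometric 7H12 (BACTEC 12B) medium at 37 °C with two-fold compound dilutions. Growth index read daily in a BACTEC 460 until the 1:100 inoculum control reached GI 30. Percent inhibition = GI test/GI control × 100.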

Assay [2] has as its system Mycobacterium tuberculosis. Description: Antimycobacterial activity against rifampin-resistant Mycobacterium tuberculosis H37Rv at 1 to 2 ug/ml by radiometric BACTEC assay. The essentials:
as §1

In assay [3] the test system is Mycobacterium tuberculosis. Briefly: Antimycobacterial activity against isoniazid-resistant Mycobacterium tuberculosis H37Rv at 10 ug/ml by radiometric BACTEC assay. The method in brief:
as §1

Assay [4] deals with Mycobacterium tuberculosis. Description: Antimycobacterial activity against isoniazid-resistant Mycobacterium tuberculosis H37Rv at 2 ug/ml by radiometric BACTEC assay. The essentials: as §1
Assay [5] deals with Mycobacterium tuberculosis. Briefly: Antimycobacterial activity against rifampin-resistant Mycobacterium tuberculosis H37Rv at 1 ug/ml by radiometric BACTEC assay. The essentials: as §1
The test system of assay [6] is Mycobacterium tuberculosis. Briefly: Antimycobacterial activity against rifampin-resistant Mycobacterium tuberculosis H37Rv at 5 to 10 ug/ml by radiometric BACTEC assay. The essentials: as §1
In assay [7] the test system is Mycobacterium tuberculosis. Description: Antimycobacterial activity against isoniazid-resistant Mycobacterium tuberculosis H37Rv at 25 ug/ml by radiometric BACTEC assay. The method in brief: as §1
Assay [8] has as its system Mycobacterium tuberculosis. Briefly: Antimycobacterial activity against rifampin-resistant Mycobacterium tuberculosis H37Rv at 2 ug/ml by radiometric BACTEC assay. The method in brief:
as §1

As for `Cc1cn([C@@H]2O[C@H](CO)[C@@H](Br)[C@@H]2O)c(=O)[nH]c1=O`, the figures for the inhibition at 10 µg/mL in assay [1] and in assay [3] were 70% and 75%, respectively. In addition, the “inhibition (INH)” value in assay [2] is 50%. For the same compound, the inhibition at 2 µg/mL in assay [4] is 50%.

In the case of `NNC(=O)c1ccncc1` [ISONIAZID], 2 µg/mL produced 0% inhibition in assay [4]. Moreover, 1 µg/mL produced 100% inhibition in assay [5].

Consider `Cc1cn([C@H]2C[C@H](Br)[C@@H](CO)O2)c(=O)[nH]c1=O`, for which the inhibition at 10 µg/mL in assay [3] was determined as 50%. In addition, the “inhibition (INH)” value in assay [6] turned out to be 50%. The compound further showed an inhibition at 25 µg/mL in assay [7] of 75%.

In the case of `CO[C@H]1/C=C/O[C@@]2(C)Oc3c(C)c(O)c4c(O)c(c(/C=N/N5CCN(C)CC5)c(O)c4c3C2=O)NC(=O)/C(C)=C\C=C\[C@H](C)[C@H](O)[C@@H](C)[C@@H](O)[C@@H](C)[C@H](OC(C)=O)[C@@H]1C` [RIFAMPIN], the inhibition at 2 µg/mL in assay [8] turned out to be 0%.

Usually inhibition stands for the relative decrease from the control value, in per cent. Low readings indicate a response near the control, high ones a response far below the control.
